Legend:
Format in all cases: nucleic-acid assay
Nucleic Acid [1] = test: Binding affinity to synthetic double stranded DNA D1 at 1.5 uM at pH 6.0 by thermal denaturation study
How it was run: (§1)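 Parallel triplex melting: target duplex assembled from strands at 1.0 µM each, TFO third strand added at 1.5 µM. Buffer 20 mM sodium cacodylate, 100 mM NaCl, 10 mM MgCl₂, at the pH of the line. Samples heated to 80 °C for 5 min, cooled to 5 °C and held 30 min. Absorbance read at 260 nm while heating at 1.0 °C/min; Tm taken as the first-derivative maximum.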

Nucleic Acid [2] = test: Binding affinity to synthetic double stranded DNA D1 at 1.5 uM at pH 7.2 by thermal denaturation study; how it was run: as §1
Nucleic Acid [3] = test: Binding affinity to synthetic oligonucleotide ON18 at 1.0 uM at pH 6.0 by thermal denaturation study
How it was run: (§2)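 Duplex melting: complementary strands at 1.0 µM each in 20 mM sodium cacodylate, 100 mM NaCl, 10 mM MgCl₂, at the pH of the line. Annealed at 80 °C for 5 min, then cooled to 5 °C and held 30 min. UV absorbance read at 260 nm with heating at 1.0 °C/min; Tm is the maximum of the first-derivative curve.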

Nucleic Acid [4] = test: Binding affinity to synthetic double stranded DNA D4 at 1.5 uM at pH 6.0 by thermal denaturation study; how it was run: as §1
Nucleic Acid [5] = test: Binding affinity to synthetic double stranded DNA D1 at 1.5 uM at pH 5.0 by thermal denaturation study; how it was run: as §1
Nucleic Acid [6] = test: Binding affinity to synthetic double stranded DNA D2 at 1.5 uM at pH 6.0 by thermal denaturation study; how it was run: as §1
Nucleic Acid [7] = test: Binding affinity to synthetic double stranded DNA D3 at 1.5 uM at pH 6.0 by thermal denaturation study; how it was run: as §1
Nucleic Acid [8] = test: Binding affinity to synthetic oligonucleotide ON19 at 1.0 uM at pH 6.0 by thermal denaturation study; how it was run: as §2
Nucleic Acid [9] = test: Binding affinity to synthetic oligonucleotide ON19 at 1.0 uM at pH 7.2 by thermal denaturation study; how it was run: as §2
Nucleic Acid [10] = test: Binding affinity to synthetic oligonucleotide ON20 at 1.0 uM at pH 7.0 by thermal denaturation study
How it was run: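 DNA/RNA antiparallel duplex: each strand at 1.0 µM in 10 mM sodium phosphate, 140 mM NaCl, 1 mM EDTA, pH 7.0. Heated to 80 °C for 5 min, cooled to 5 °C and held 30 min. Absorbance followed at 260 nm during a 1.0 °C/min temperature ramp; Tm is the first-derivative maximum.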

Tm (Nucleic Acid [1]) [°C] | Tm (Nucleic Acid [2]) [°C] | Tm (Nucleic Acid [3]) [°C] | Tm (Nucleic Acid [4]) [°C] | Tm (Nucleic Acid [5]) [°C] | Tm (Nucleic Acid [6]) [°C] | Tm (Nucleic Acid [7]) [°C] | Tm (Nucleic Acid [8]) [°C] | Tm (Nucleic Acid [9]) [°C] | Tm (Nucleic Acid [10]) [°C] | SMILES
46.5 | 26 | 31.5 | 31.5 | 59.5 | 23 | 29.5 | 50.5 | 50.5 | 53 | Cc1cn([C@H]2C[C@H](OP(=O)(O)OC[C@H]3O[C@@H](n4ccc(N)nc4=O)C[C@@H]3OP(=O)(O)OC[C@H]3O[C@@H](n4cc(C)c(=O)[nH]c4=O)C[C@@H]3OP(=O)(O)OC[C@H]3O[C@@H](n4cc(C)c(=O)[nH]c4=O)C[C@@H]3OP(=O)(O)OC[C@H]3O[C@@H](n4cc(C)c(=O)[nH]c4=O)C[C@@H]3O[PH](O)(O)OC[C@H]3O[C@@H](n4cc(C)c(=O)[nH]c4=O)C[C@@H]3OP(=O)(O)OC[C@H]3O[C@@H](n4cc(C)c(=O)[nH]c4=O)C[C@@H]3OP(=O)(O)OC[C@H]3O[C@@H](n4cc(C)c(=O)[nH]c4=O)C[C@@H]3O)[C@@H](COC[C@H](CCOc3ccc(-c4nc5c6ccccc6c6ccccc6c5[nH]4)cc3)OP(=O)(O)O[C@H]3C[C@H](n4cc(C)c(=O)[nH]c4=O)O[C@@H]3COP(=O)(O)O[C@H]3C[C@H](n4cc(C)c(=O)[nH]c4=O)O[C@@H]3COP(=O)(O)O[C@H]3C[C@H](n4ccc(N)nc4=O)O[C@@H]3COP(=O)(O)O[C@H]3C[C@H](n4ccc(N)nc4=O)O[C@@H]3COP(=O)(O)O[C@H]3C[C@H](n4ccc(N)nc4=O)O[C@@H]3COP(=O)(O)O[C@H]3C[C@H](n4ccc(N)nc4=O)O[C@@H]3CO)O2)c(=O)[nH]c1=O
45.5 | 28 | 33.5 | 28.5 | 59 | 27 | 34.5 | 46.5 | 45.5 | – | Cc1cn([C@H]2C[C@H](OP(=O)(O)OC[C@H]3O[C@@H](n4ccc(N)nc4=O)C[C@@H]3OP(=O)(O)OC[C@H]3O[C@@H](n4cc(C)c(=O)[nH]c4=O)C[C@@H]3OP(=O)(O)OC[C@H]3O[C@@H](n4cc(C)c(=O)[nH]c4=O)C[C@@H]3OP(=O)(O)OC[C@H]3O[C@@H](n4cc(C)c(=O)[nH]c4=O)C[C@@H]3O[PH](O)(O)OC[C@H]3O[C@@H](n4cc(C)c(=O)[nH]c4=O)C[C@@H]3OP(=O)(O)OC[C@H]3O[C@@H](n4cc(C)c(=O)[nH]c4=O)C[C@@H]3OP(=O)(O)OC[C@H]3O[C@@H](n4cc(C)c(=O)[nH]c4=O)C[C@@H]3O)[C@@H](COC[C@H](COCc3ccc(C#Cc4ccc5ccc6cccc7ccc4c5c67)cc3)OP(=O)(O)O[C@H]3C[C@H](n4cc(C)c(=O)[nH]c4=O)O[C@@H]3COP(=O)(O)O[C@H]3C[C@H](n4cc(C)c(=O)[nH]c4=O)O[C@@H]3COP(=O)(O)O[C@H]3C[C@H](n4ccc(N)nc4=O)O[C@@H]3COP(=O)(O)O[C@H]3C[C@H](n4ccc(N)nc4=O)O[C@@H]3COP(=O)(O)O[C@H]3C[C@H](n4ccc(N)nc4=O)O[C@@H]3COP(=O)(O)O[C@H]3C[C@H](n4ccc(N)nc4=O)O[C@@H]3CO)O2)c(=O)[nH]c1=O
10.5 | – | – | – | 33 | – | – | – | – | – | Cc1cn([C@H]2C[C@H](OP(=O)(O)OC[C@H]3O[C@@H](n4ccc(N)nc4=O)C[C@@H]3OP(=O)(O)OC[C@H]3O[C@@H](n4cc(C)c(=O)[nH]c4=O)C[C@@H]3OP(=O)(O)OC[C@H]3O[C@@H](n4cc(C)c(=O)[nH]c4=O)C[C@@H]3OP(=O)(O)OC[C@H]3O[C@@H](n4cc(C)c(=O)[nH]c4=O)C[C@@H]3O[PH](O)(O)OC[C@H]3O[C@@H](n4cc(C)c(=O)[nH]c4=O)C[C@@H]3OP(=O)(O)OC[C@H]3O[C@@H](n4cc(C)c(=O)[nH]c4=O)C[C@@H]3OP(=O)(O)OC[C@H]3O[C@@H](n4cc(C)c(=O)[nH]c4=O)C[C@@H]3O)[C@@H](COC[C@H](CCOc3ccc(-c4ncc[nH]4)c4ccccc34)OP(=O)(O)O[C@H]3C[C@H](n4cc(C)c(=O)[nH]c4=O)O[C@@H]3COP(=O)(O)O[C@H]3C[C@H](n4cc(C)c(=O)[nH]c4=O)O[C@@H]3COP(=O)(O)O[C@H]3C[C@H](n4ccc(N)nc4=O)O[C@@H]3COP(=O)(O)O[C@H]3C[C@H](n4ccc(N)nc4=O)O[C@@H]3COP(=O)(O)O[C@H]3C[C@H](n4ccc(N)nc4=O)O[C@@H]3COP(=O)(O)O[C@H]3C[C@H](n4ccc(N)nc4=O)O[C@@H]3CO)O2)c(=O)[nH]c1=O
48.5 | 33.5 | 31.5 | 35.5 | – | 30.5 | 33 | 51 | 51 | 53 | Cc1cn([C@H]2C[C@H](OP(=O)(O)OC[C@H]3O[C@@H](n4cc(C)c(=O)[nH]c4=O)C[C@@H]3O[PH](O)(O)OC[C@H]3O[C@@H](n4cc(C)c(=O)[nH]c4=O)C[C@@H]3OP(=O)(O)OC[C@H]3O[C@@H](n4cc(C)c(=O)[nH]c4=O)C[C@@H]3OP(=O)(O)OC[C@H]3O[C@@H](n4cc(C)c(=O)[nH]c4=O)C[C@@H]3O)[C@@H](COC[C@H](CCOc3ccc(-c4nc5c6ccccc6c6ccccc6c5[nH]4)cc3)OP(=O)(O)O[C@H]3C[C@H](n4cc(C)c(=O)[nH]c4=O)O[C@@H]3COP(=O)(O)O[C@H]3C[C@H](n4ccc(N)nc4=O)O[C@@H]3COP(=O)(O)O[C@H]3C[C@H](n4cc(C)c(=O)[nH]c4=O)O[C@@H]3COP(=O)(O)O[C@H]3C[C@H](n4cc(C)c(=O)[nH]c4=O)O[C@@H]3COP(=O)(O)O[C@H]3C[C@H](n4cc(C)c(=O)[nH]c4=O)O[C@@H]3COP(=O)(O)O[C@H]3C[C@H](n4ccc(N)nc4=O)O[C@@H]3COP(=O)(O)O[C@H]3C[C@H](n4ccc(N)nc4=O)O[C@@H]3COP(=O)(O)O[C@H]3C[C@H](n4ccc(N)nc4=O)O[C@@H]3COP(=O)(O)O[C@H]3C[C@H](n4ccc(N)nc4=O)O[C@@H]3CO)O2)c(=O)[nH]c1=O
51.5 | 37 | 37.5 | 42 | – | 35.5 | 37 | 49 | 50.5 | 49.5 | Cc1cn([C@H]2C[C@H](OP(=O)(O)OC[C@H]3O[C@@H](n4ccc(N)nc4=O)C[C@@H]3OP(=O)(O)OC[C@H]3O[C@@H](n4cc(C)c(=O)[nH]c4=O)C[C@@H]3OP(=O)(O)O[C@@H](CCOc3ccc(-c4nc5c6ccccc6c6ccccc6c5[nH]4)cc3)COC[C@H]3O[C@@H](n4cc(C)c(=O)[nH]c4=O)C[C@@H]3OP(=O)(O)OC[C@H]3O[C@@H](n4cc(C)c(=O)[nH]c4=O)C[C@@H]3O[PH](O)(O)OC[C@H]3O[C@@H](n4cc(C)c(=O)[nH]c4=O)C[C@@H]3OP(=O)(O)OC[C@H]3O[C@@H](n4cc(C)c(=O)[nH]c4=O)C[C@@H]3OP(=O)(O)OC[C@H]3O[C@@H](n4cc(C)c(=O)[nH]c4=O)C[C@@H]3O)[C@@H](COC[C@H](CCOc3ccc(-c4nc5c6ccccc6c6ccccc6c5[nH]4)cc3)OP(=O)(O)O[C@H]3C[C@H](n4cc(C)c(=O)[nH]c4=O)O[C@@H]3COP(=O)(O)O[C@H]3C[C@H](n4cc(C)c(=O)[nH]c4=O)O[C@@H]3COP(=O)(O)O[C@H]3C[C@H](n4ccc(N)nc4=O)O[C@@H]3COP(=O)(O)O[C@H]3C[C@H](n4ccc(N)nc4=O)O[C@@H]3COP(=O)(O)O[C@H]3C[C@H](n4ccc(N)nc4=O)O[C@@H]3COP(=O)(O)O[C@H]3C[C@H](n4ccc(N)nc4=O)O[C@@H]3CO)O2)c(=O)[nH]c1=O

— ChEMBL document CHEMBL1151702, “Using an aryl phenanthroimidazole moiety as a conjugated flexible intercalator to improve the hybridization efficiency of a triplex-forming oligonucleotide” (Bioorg Med Chem, 2008)
